This is a sample that favours compounds with a hit; in the whole collection about 4.2% have one here.
CHOP UPR activ: apoptotic UPR (CHOP) activation. CHO-CHOP luciferase reporter, luminescence; percent of tunicamycin response over DMSO baseline. activation, % at 10 µM. hit rate 0.34% among 330,000. AID 449763;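 active means at 10 µM dose, activation of 40% or more, normalized to positive control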
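assay system = CHO CHOP reporter cells | amount = 500 CHO-CHOP cells per well | buffer or medium = F12 with 10% FBS | incubation = 16-18 h cell attachment, then 6 h compound exposure, 37 °C | detection = luminescence read with Steady-Glo | read-out = percent activation relative to tunicamycin control | controls = tunicamycin high control, DMSO low control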
ANO1 activ: activators or potentiators of mouse TMEM16A chloride channel | B-score at 10 µM | hit rate 0.3% among 340,000 | HEK293 TMEM16A/YFP-H148Q/I152L, iodide quench fluorescence; stronger effect = lower value | AID 623877;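 active means fluorescence-ratio B-score plate-corrected deviation score at least 3 library SD below zero, with starting fluorescence score within 5 deviations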;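 further: channel opened by trigger with iodide after compound preincubation; score built on the fluorescence ratio of max minus min over baseline; more negative score means more quench and so TMEM16A activation or potentiation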
Hep lipid drop: modulators of hepatic lipid droplet formation | AML12 mouse hepatocytes, oleate lipid droplets, BODIPY imaging | inhibition, % at 6.5 µM | hit rate 0.4% among 240,000 | AID 1656;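 active means lipid droplet intensity inhibited by at least 50%, with more than 500 cells counted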
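material = mouse AML12 hepatocyte cell line, fixed after treatment | also added = 100 µM oleic acid challenge | doses = compound at 6.5 µM only | schedule = overnight exposure | technique = Image-based BODIPY and DAPI two-channel analysis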
CHOP inhibitor: blocks CHOP induction under ER stress | CHO-K1 CHOP-promoter luciferase, tunicamycin-induced, 15-18 h | hit rate 3.8% among 220,000 | inhibition, % at 10 µM;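 active means compounds that reduced the stress-induced luciferase reporter signal by more than about 70% of percent inhibition, limit read from the data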
ANO1 block: inhibitors of mouse TMEM16A calcium-activated chloride channel. Q8BHY3. HEK293 TMEM16A/YFP iodide influx fluorescence, ionomycin. normalized B-score (activity score, 25-100; higher = stronger inhibition) at 10 µM. hit rate 1.2% among 310,000. AID 588511;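 active means ratio plate-corrected score three or more library SD toward inhibition, starting fluorescence score within five deviations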;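 further: score derived from kinetic fluorescence span divided by baseline fluorescence per well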
XBP1 UPR activ: adaptive UPR (XBP1) activation; CHO-XBP1 luciferase reporter, IRE1-XBP1 UPR activation, luminescence; percent of tunicamycin response, DMSO as zero; hit rate 0.33% among 330,000; activation, % at 20 µM;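 active means versus positive control, 20 µM dose yields 30% or more activation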
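Material: CHO-XBP1 cells stably carrying IRE1-XBP1-driven luciferase reporter / Amount: 1000 cells per well / Compound: 20 µM, 1% DMSO / Times: 6 h treatment, 37 °C / Detection: luciferase luminescence / Measure: % activation of reporter signal versus tunicamycin and DMSO controls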
TMEM16A reconf: re-confirmation of mouse TMEM16A chloride channel inhibitors; shares compounds with ANO1 block; HEK293 TMEM16A/YFP-H148Q, iodide quench fluorescence; ionomycin added to raise cell calcium; inhibition, % at 10 µM; hit rate 39% among 2,300; AID 652189;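 active means mean duplicate percent inhibition, scaled so buffer wells are 0 and the reference blocker 100, over three buffer SD above buffer mean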
TMEM16A Ca cntr: counter-screen for TMEM16A inhibitors: effect on calcium mobilization | shares compounds with ANO1 block | TMEM16A/YFP HEK293, Fluo4 calcium mobilization | calcium response (% of ionomycin), % at 10 µM | hit rate 2% among 2,300;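 active means duplicate-averaged calcium signal over 20% of the ionomycin maximum, relative to buffer baseline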;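 further: each well's signal is peak minus trough fluorescence divided by its pre-addition baseline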
YFP-HEK293 quench: counter-screen for TMEM16A inhibitors: effect in parental YFP-HEK293 cells; shares compounds with ANO1 block; iodide YFP quench, ionomycin; YFP ratio F(max-min)/F0 at 10 µM; 2,300 tested, under 10 active;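 active means yellow fluorescent protein signal ratio exceeding the buffer control mean by over 5 SD of those controls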;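 further: ratio is mean of duplicate wells from kinetic YFP trace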
ClC-1 rat inh: selectivity of TMEM16A inhibitors: inhibition of rat ClC-1 chloride channel; shares compounds with ANO1 block; CHO ClC-1-YFP, iodide influx fluorescence quench; iodide control reads 0, buffer control 100; ratio percent, % at 10 µM; 2,300 tested, under 10 active; AID 652236;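 active means duplicate-mean ratio percent above the mean of iodide-only control wells, which defines zero, plus 5 of their SD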;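 further: higher percent means stronger block of ClC-1 iodide influx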
Large screens that a line does not name were inactive (follow-up assays come after a bar, where shown).

Clc1cccc(CN2CCSCC2)c1	none (no result: CHOP inhibitor)
NC1=NC[C@H](Cc2ccccc2)N1CCCCC1CCCCC1	ANO1 block 25 | TMEM16A reconf 38% | TMEM16A Ca cntr inactive | YFP-HEK293 quench inactive | ClC-1 rat inh inactive
CC(=O)NC(c1ccccc1)c1cccnc1 (stereo not given)	ANO1 block 25 (no result: Hep lipid drop) | TMEM16A reconf inactive | TMEM16A Ca cntr inactive | YFP-HEK293 quench inactive | ClC-1 rat inh inactive
O=C(Cn1cc(S(=O)(=O)N2CCCC2)c(S(=O)(=O)N2CCCC2)c1)NCc1ccco1	none (no result: CHOP inhibitor)
CCC(=O)N1CCc2cc(S(=O)(=O)NCCC(=O)NCc3ccccc3OC)ccc21	none (no result: CHOP inhibitor)
Cc1cc(-c2ccccc2)n[nH]1	none
O=C(c1cccc(C(F)(F)F)c1)N1CCC(O)(CS(=O)(=O)Cc2ccccc2)CC1	ANO1 block 100 (no result: Hep lipid drop) | TMEM16A reconf inactive | TMEM16A Ca cntr inactive | YFP-HEK293 quench inactive | ClC-1 rat inh inactive
CC(C)NC(=O)CC(c1ccccc1)c1cc(Br)ccc1O (stereo not given)	none
CC(OC(=O)c1cccnc1SCc1cc(=O)n2ccccc2n1)c1ccccn1 (stereo not given)	none (no result: Hep lipid drop)
COC(=O)c1cn(CC(=O)Nc2ccc(F)cc2)c2ccccc12	none
CC(C)(Sc1cc(C(C)(C)C)c(O)c(C(C)(C)C)c1)Sc1cc(C(C)(C)C)c(O)c(C(C)(C)C)c1	none
CC1CN(S(=O)(=O)c2ccc(C(=O)Nc3nnc(-c4ccc5c(c4)CCCC5)o3)cc2)CC(C)O1 (stereo not given)	CHOP inhibitor 104.5, ANO1 block 100 (no result: Hep lipid drop) | TMEM16A reconf 32.0% | TMEM16A Ca cntr inactive | YFP-HEK293 quench inactive | ClC-1 rat inh inactive
COC(=O)C(Cc1ccc(O)cc1)N1Cc2ccccc2C1=O (stereo not given)	none (no result: CHOP inhibitor)
COc1ccc(C(C)=O)cc1Cn1cnc2c(cnn2C)c1=O	none
COc1ccc2nc(C)cc(N3CC(C)OC(C)C3)c2c1 (stereo not given)	ANO1 block 25 | TMEM16A reconf inactive | TMEM16A Ca cntr inactive | YFP-HEK293 quench inactive | ClC-1 rat inh inactive
COc1nccnc1NS(=O)(=O)c1ccc(N/C=C2\CCCCC2=O)cc1	none
O=C(CSc1nnc(CNc2ccc(F)cc2)n1Cc1ccco1)N1CCCC1	ANO1 block 25 (no result: Hep lipid drop) | TMEM16A reconf inactive | TMEM16A Ca cntr inactive | YFP-HEK293 quench inactive | ClC-1 rat inh inactive
Cc1ccc(SCCNC(=S)Nc2ccccc2)cc1	none
CCOc1ccc(CCNC(=O)c2ccc(N3CCCC3=O)cc2)cc1OCC	ANO1 block 25 | TMEM16A reconf inactive | TMEM16A Ca cntr inactive | YFP-HEK293 quench inactive | ClC-1 rat inh inactive
CC(Sc1nc(NCc2ccccc2)nc(N(C)C)n1)C(=O)Nc1ccccc1 (stereo not given)	ANO1 block 100 (no result: Hep lipid drop) | TMEM16A reconf inactive | TMEM16A Ca cntr inactive | YFP-HEK293 quench inactive | ClC-1 rat inh inactive
O=C(COC(=O)c1ccc(S(=O)(=O)C(F)F)cc1)Nc1ccccc1C(=O)NC1CC1	none (no result: Hep lipid drop, CHOP inhibitor, ANO1 block)
CCc1ccc(C(=O)Nc2ccc(OC)c(S(=O)(=O)N3CCOCC3)c2)cc1	ANO1 block 100 | TMEM16A reconf inactive | TMEM16A Ca cntr inactive | YFP-HEK293 quench inactive | ClC-1 rat inh inactive
Cc1ccc(NC(=O)c2ccc(-n3cncn3)c([N+](=O)[O-])c2)cc1	none
Cc1cccc(OCCC(=O)Nc2ccc(C)c(S(=O)(=O)N3CCCCC3)c2)c1	ANO1 block 25 (no result: CHOP UPR activ, XBP1 UPR activ) | TMEM16A reconf 34% | TMEM16A Ca cntr inactive | YFP-HEK293 quench inactive | ClC-1 rat inh inactive
O=C(c1ccc(-c2ccccc2)cc1)C1CCCN(C(=O)c2ccncc2)C1 (stereo not given)	none
O=C(Nc1ccc2c(c1)C(=O)N(CC1CCCO1)C2=O)c1ccc(Cl)c(Cl)c1 (stereo not given)	CHOP inhibitor 91.0, ANO1 block 100 | TMEM16A reconf 51.5% | TMEM16A Ca cntr inactive | YFP-HEK293 quench inactive | ClC-1 rat inh inactive
O=C(NCc1ccco1)c1ccccc1NS(=O)(=O)c1ccc(Br)s1	ANO1 block 100 (no result: Hep lipid drop) | TMEM16A reconf inactive | TMEM16A Ca cntr inactive | YFP-HEK293 quench inactive | ClC-1 rat inh inactive
COC(=O)[C@H](CC(C)C)NC(=O)NC1CCCCC1C (stereo not given in full)	ANO1 block 25 | TMEM16A reconf inactive | TMEM16A Ca cntr inactive | YFP-HEK293 quench inactive | ClC-1 rat inh inactive
COC(=O)c1cc(S(=O)(=O)NCCN2CCN(c3ccccc3F)CC2)c[nH]1	none (no result: CHOP inhibitor)
O=C(N/N=C/c1ccc(O)cc1)c1ccc(COc2cc(Cl)ccc2Cl)o1	ANO1 activ -5.56, ANO1 block 25 (no result: Hep lipid drop) | TMEM16A reconf inactive | TMEM16A Ca cntr inactive | YFP-HEK293 quench inactive | ClC-1 rat inh inactive
O=C1NC(=O)c2cc3ccccc3cc21	none (no result: Hep lipid drop, CHOP inhibitor, ANO1 block)
COc1ccc(-n2c(N)c(-c3nc4ccccc4n3C)sc2=S)cc1	none
Cc1ccc(N2CCN(S(=O)(=O)c3ccc4c(c3)oc(=O)n4C)CC2C)cc1 (stereo not given)	none (no result: CHOP inhibitor)
CCN(CC(=O)Nc1ccc(NC(C)=O)cc1)C(=O)CCN1C(=O)C2CC=CCC2C1=O (stereo not given)	none (no result: Hep lipid drop, CHOP inhibitor, ANO1 block)
N#CC1(Cc2ccc(Cl)cc2)c2ccccc2C=CN1C(=O)c1ccccc1 (stereo not given)	ANO1 block 25 | TMEM16A reconf inactive | TMEM16A Ca cntr inactive | YFP-HEK293 quench inactive | ClC-1 rat inh inactive
COc1ccccc1CNC(=O)COC(=O)c1cccc(S(=O)(=O)N2CCOCC2)c1	none (no result: Hep lipid drop, CHOP inhibitor)
O=C(CCCCCn1c(=O)[nH]c2ccsc2c1=O)NCc1ccc2c(c1)OCO2	ANO1 block 25 (no result: Hep lipid drop) | TMEM16A reconf inactive | TMEM16A Ca cntr inactive | YFP-HEK293 quench inactive | ClC-1 rat inh inactive
O=C(C=Cc1ccccc1Cl)c1ccccc1	none (no result: CHOP UPR activ, Hep lipid drop, CHOP inhibitor, ANO1 block, XBP1 UPR activ)
CC(C)Cn1c(N)c(C(=O)COC(=O)C2CC(=O)N(c3ccc4c(c3)OCCO4)C2)c(=O)n(C)c1=O (stereo not given)	none (no result: Hep lipid drop, CHOP inhibitor)
Cc1sc(NC(=O)CSc2nnc3scc(-c4ccccc4)n23)c(C#N)c1C	ANO1 block 25 | TMEM16A reconf inactive | TMEM16A Ca cntr inactive | YFP-HEK293 quench inactive | ClC-1 rat inh inactive
